Experimental data from the RNAGym collection of RNA variant scans (doi:10.1038/s41586-018-0170-7).

B1: tRNA (parent)
chain: GUUCCGUUGGCGUAAUGGUAACGCGUCUCCCUCCUAAGGAGAAGACUGCGGGUUCGAGUCCCGUACGGAACG

Variants of: B1
Assay: yeast fitness, log relative to wild type (ln ratio); higher = fitter; tRNA-Arg(CCU), competitive growth, 37 C, 1 M NaCl
How it was run: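 Fitness is the natural log of a genotype's generation count divided by that of the wild type. A combinatorial library of tRNA-Arg(CCU) variants sat on a HIS3 centromeric plasmid in BY4742 lacking the chromosomal gene, from two independent transformations. Pools grew 4 generations in SC-HIS at 30 °C, then ~6.5 generations (~26.5 h) in SC-HIS 1M NaCl at 37 °C, with three outputs per input. Generations came from OD-scaled log2 output/input frequency, inverse-variance weighted across replicates, with variants counted by 125 bp paired-end Illumina sequencing.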

Row | Variant | yeast fitness (ln)
1 | AGUCCGUUGGCGUAAUGGUAACGCGUCUCCCUCCUAAGGAGACGACUGCGGGUUCGAGUCCCGUAUGGGGUG [G1A U2G A43C C66U A69G A70G C71U] | -0.457
2 | GCUCCGUUGGCGUAAUGGUAACGCGUCUCCCUCCUAAGGAGAAGAUUGCGGGUUCGAGUCCCGUAUGGGGUG [U2C C46U C66U A69G A70G C71U] | -0.0462
3 | GUUCCAUUGGCGUAAUGGUAACGCGUCUCCCUCCUAAGGAGAAGACUGCGGGUUCGAGUCCCGUACGGGACG [G6A A69G] | -0.0982
4 | GGUCCUUUGGCGUAAUGGUAACGCGUCUCCCUCCUAAGGAGAAGACUGCGGGUUCGAGUCCCGUAUGGAGCG [U2G G6U C66U A70G] | -0.154
5 | ACUCCGUUGGCGUAAUGGUAACGCGUUUCCCUCCUAAGGAGACGAUUGCGGGUUCGAGUCCCGUACGGAGCG [G1A U2C C27U A43C C46U A70G] | -0.0342
6 | GGUCCUUUGGCGUAAUGGUAACGCGUCUCCCUCCUAAGGAGAAGAUUGCGGGUUCGAGUCCCGUAAGGGUUG [U2G G6U C46U C66A A69G A70U C71U] | -0.646
7 | GCUCCAUUGGCGUAAUGGUAACGCGUUUCCCUCCUAAGGAGAAGAUUGCGGGUUCGAGUCCCGUAUGGGAUG [U2C G6A C27U C46U C66U A69G C71U] | -0.271
8 | GUUCCAUUGGCGUAAUGGUAACGCGUUUCCCUCCUAAGGAGAAGAUUGCGGGUUCGAGUCCCGUACGGGGCG [G6A C27U C46U A69G A70G] | -0.237
9 | GCUCCAUUGGCGUAAUGGUAACGCGUUUCCCUCCUAAGGAGAAGAUUGCGGGUUCGAGUCCCGUAUGGGUCG [U2C G6A C27U C46U C66U A69G A70U] | -0.284
10 | AGUCCGUUGGCGUAAUGGUAACGCGUUUCCCUCCUAAGGAGAAGACUGCGGGUUCGAGUCCCGUAUGGAUCG [G1A U2G C27U C66U A70U] | -0.174
11 | GCUCCAUUGGCGUAAUGGUAACGCGUCUCCCUCCUAAGGAGAAGACUGCGGGUUCGAGUCCCGUAAGGAGCG [U2C G6A C66A A70G] | -0.0699
12 | AUUCCUUUGGCGUAAUGGUAACGCGUUUCCCUCCUAAGGAGAAGAUUGCGGGUUCGAGUCCCGUAAGGGUUG [G1A G6U C27U C46U C66A A69G A70U C71U] | -0.37
13 | GUUCCGUUGGCGUAAUGGUAACGCGUUUCCCUCCUAAGGAGAAGACUGCGGGUUCGAGUCCCGUAAGGAAUG [C27U C66A C71U] | -0.117
14 | GCUCCAUUGGCGUAAUGGUAACGCGUUUCCCUCCUAAGGAGACGACUGCGGGUUCGAGUCCCGUAAGGAGUG [U2C G6A C27U A43C C66A A70G C71U] | -0.0895
15 | AGUCCUUUGGCGUAAUGGUAACGCGUCUCCCUCCUAAGGAGAAGAUUGCGGGUUCGAGUCCCGUAUGGGUUG [G1A U2G G6U C46U C66U A69G A70U C71U] | -0.441
16 | AUUCCGUUGGCGUAAUGGUAACGCGUUUCCCUCCUAAGGAGAAGAUUGCGGGUUCGAGUCCCGUAAGGAGCG [G1A C27U C46U C66A A70G] | -0.213
17 | AUUCCUUUGGCGUAAUGGUAACGCGUUUCCCUCCUAAGGAGAAGACUGCGGGUUCGAGUCCCGUAAGGAGCG [G1A G6U C27U C66A A70G] | -0.228
18 | GCUCCGUUGGCGUAAUGGUAACGCGUCUCCCUCCUAAGGAGAAGAUUGCGGGUUCGAGUCCCGUAUGGGUCG [U2C C46U C66U A69G A70U] | -0.0518
19 | AUUCCUUUGGCGUAAUGGUAACGCGUUUCCCUCCUAAGGAGAAGAUUGCGGGUUCGAGUCCCGUACGGAUCG [G1A G6U C27U C46U A70U] | -0.274

Row | Variant | yeast fitness (ln)
20 | AGUCCAUUGGCGUAAUGGUAACGCGUUUCCCUCCUAAGGAGACGACUGCGGGUUCGAGUCCCGUACGGAACG [G1A U2G G6A C27U A43C] | -0.235
21 | GCUCCGUUGGCGUAAUGGUAACGCGUCUCCCUCCUAAGGAGACGACUGCGGGUUCGAGUCCCGUAAGGGUUG [U2C A43C C66A A69G A70U C71U] | -0.368
22 | GGUCCUUUGGCGUAAUGGUAACGCGUUUCCCUCCUAAGGAGAAGAUUGCGGGUUCGAGUCCCGUACGGAGUG [U2G G6U C27U C46U A70G C71U] | -0.262
23 | GGUCCGUUGGCGUAAUGGUAACGCGUUUCCCUCCUAAGGAGACGACUGCGGGUUCGAGUCCCGUAAGGAACG [U2G C27U A43C C66A] | -0.171
24 | AGUCCGUUGGCGUAAUGGUAACGCGUCUCCCUCCUAAGGAGACGAUUGCGGGUUCGAGUCCCGUAAGGAGUG [G1A U2G A43C C46U C66A A70G C71U] | -0.187
25 | GGUCCGUUGGCGUAAUGGUAACGCGUUUCCCUCCUAAGGAGACGAUUGCGGGUUCGAGUCCCGUACGGGAUG [U2G C27U A43C C46U A69G C71U] | -0.193
26 | AGUCCAUUGGCGUAAUGGUAACGCGUUUCCCUCCUAAGGAGAAGAUUGCGGGUUCGAGUCCCGUAUGGAAUG [G1A U2G G6A C27U C46U C66U C71U] | -0.196
27 | AGUCCUUUGGCGUAAUGGUAACGCGUUUCCCUCCUAAGGAGACGACUGCGGGUUCGAGUCCCGUACGGGGUG [G1A U2G G6U C27U A43C A69G A70G C71U] | -0.449
28 | AUUCCUUUGGCGUAAUGGUAACGCGUUUCCCUCCUAAGGAGACGAUUGCGGGUUCGAGUCCCGUACGGGGCG [G1A G6U C27U A43C C46U A69G A70G] | -0.346
29 | GUUCCGUUGGCGUAAUGGUAACGCGUCUCCCUCCUAAGGAGACGAUUGCGGGUUCGAGUCCCGUACGGGGCG [A43C C46U A69G A70G] | -0.0166
30 | AUUCCGUUGGCGUAAUGGUAACGCGUCUCCCUCCUAAGGAGACGAUUGCGGGUUCGAGUCCCGUAUGGAAUG [G1A A43C C46U C66U C71U] | -0.247
31 | GCUCCGUUGGCGUAAUGGUAACGCGUCUCCCUCCUAAGGAGACGACUGCGGGUUCGAGUCCCGUAAGGAUUG [U2C A43C C66A A70U C71U] | -0.275
32 | GUUCCGUUGGCGUAAUGGUAACGCGUUUCCCUCCUAAGGAGAAGACUGCGGGUUCGAGUCCCGUACGGAGUG [C27U A70G C71U] | -0.38
33 | GUUCCAUUGGCGUAAUGGUAACGCGUUUCCCUCCUAAGGAGAAGACUGCGGGUUCGAGUCCCGUAUGGAACG [G6A C27U C66U] | -0.0352
34 | AUUCCAUUGGCGUAAUGGUAACGCGUUUCCCUCCUAAGGAGAAGAUUGCGGGUUCGAGUCCCGUAUGGGGCG [G1A G6A C27U C46U C66U A69G A70G] | -0.338
35 | AGUCCAUUGGCGUAAUGGUAACGCGUCUCCCUCCUAAGGAGAAGAUUGCGGGUUCGAGUCCCGUAUGGAGCG [G1A U2G G6A C46U C66U A70G] | -0.11
36 | GGUCCUUUGGCGUAAUGGUAACGCGUCUCCCUCCUAAGGAGAAGACUGCGGGUUCGAGUCCCGUACGGGUCG [U2G G6U A69G A70U] | -0.151
37 | GUUCCUUUGGCGUAAUGGUAACGCGUCUCCCUCCUAAGGAGACGAUUGCGGGUUCGAGUCCCGUAUGGAUCG [G6U A43C C46U C66U A70U] | -0.234
38 | GGUCCAUUGGCGUAAUGGUAACGCGUCUCCCUCCUAAGGAGAAGACUGCGGGUUCGAGUCCCGUACGGGUCG [U2G G6A A69G A70U] | -0.265
